Reference: ChEMBL document CHEMBL4665633, “Cereblon versus VHL: Hijacking E3 ligases against each other using PROTACs” (Bioorg Med Chem, 2019)
The source made the active and inactive calls. The rule behind the calls is not given here.

Experiments:
Assay type in all cases: cell-based
[1] = molecular target: T1, Protein cereblon/von Hippel-Lindau disease tumor suppressor (Homo sapiens, UniProt P40337+Q96SW2); assay: Protac activity at VHL/CRBN in HEK293 cells assessed as pVHL19 protein abundance at 1 uM after 2 hrs by Western blot analysis relative to DMSO
Procedure, shortened: (§1)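 HEK293 cells (DMEM, 10% FBS, penicillin/streptomycin, L-glutamine; 37 °C, 5% CO2; ≤30 passages) seeded at 1 × 10⁶ per well overnight, then treated with compound at 0.1% v/v final DMSO. Cells were lysed in RIPA with protease inhibitors and benzonase, then clarified. Equal Bradford-quantified protein was immunoblotted for CRBN/VHL. Bands were normalised to β-tubulin and expressed as % of mean 0.1% DMSO vehicle.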

[2] = molecular target: T1, Protein cereblon/von Hippel-Lindau disease tumor suppressor; assay: Protac activity at VHL/CRBN in HEK293 cells assessed as pVHL19 protein abundance at 1 uM after 24 hrs by Western blot analysis relative to DMSO; procedure, shortened: as §1
[3] = molecular target: T1, Protein cereblon/von Hippel-Lindau disease tumor suppressor; assay: Protac activity at VHL/CRBN in HEK293 cells assessed as pVHL30 protein abundance at 1 uM after 2 hrs by Western blot analysis relative to DMSO; procedure, shortened: as §1
[4] = molecular target: T1, Protein cereblon/von Hippel-Lindau disease tumor suppressor; assay: Protac activity at VHL/CRBN in HEK293 cells assessed as pVHL30 protein abundance at 1 uM after 8 hrs by Western blot analysis relative to DMSO; procedure, shortened: as §1
[5] = molecular target: T1, Protein cereblon/von Hippel-Lindau disease tumor suppressor; assay: Protac activity at VHL/CRBN in HEK293 cells assessed as CRBN protein abundance at 1 uM after 4 hrs by Western blot analysis relative to DMSO; procedure, shortened: as §1
[6] = molecular target: T1, Protein cereblon/von Hippel-Lindau disease tumor suppressor; assay: Protac activity at VHL/CRBN in HEK293 cells assessed as CRBN protein abundance at 1 uM after 8 hrs by Western blot analysis relative to DMSO; procedure, shortened: as §1
[7] = molecular target: T1, Protein cereblon/von Hippel-Lindau disease tumor suppressor; assay: Protac activity at VHL/CRBN in HEK293 cells assessed as pVHL19 protein abundance at 50 nM after 4 hrs by Western blot analysis relative to DMSO; procedure, shortened: as §1
[8] = molecular target: T1, Protein cereblon/von Hippel-Lindau disease tumor suppressor; assay: Protac activity at VHL/CRBN in HEK293 cells assessed as pVHL19 protein abundance at 1000 nM after 4 hrs by Western blot analysis relative to DMSO; procedure, shortened: as §1
[9] = molecular target: T1, Protein cereblon/von Hippel-Lindau disease tumor suppressor; assay: Protac activity at VHL/CRBN in HEK293 cells assessed as pVHL30 protein abundance at 5000 nM after 4 hrs by Western blot analysis relative to DMSO; procedure, shortened: as §1
[10] = molecular target: T1, Protein cereblon/von Hippel-Lindau disease tumor suppressor; assay: Protac activity at VHL/CRBN in HEK293 cells assessed as CRBN protein abundance at 10 nM after 4 hrs by Western blot analysis relative to DMSO; procedure, shortened: as §1
[11] = molecular target: T1, Protein cereblon/von Hippel-Lindau disease tumor suppressor; assay: Protac activity at VHL/CRBN in HEK293 cells assessed as CRBN protein abundance at 1000 nM after 4 hrs by Western blot analysis relative to DMSO; procedure, shortened: as §1
[12] = molecular target: T1, Protein cereblon/von Hippel-Lindau disease tumor suppressor; assay: Protac activity at VHL/CRBN in human HeLa cells assessed as pVHL19 protein abundance at 1 uM after 12 hrs by Western blot analysis relative to DMSO
Procedure, shortened: (§2)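 HeLa cells seeded overnight, then exposed to 1 µM compound (0.1% v/v DMSO final) over a time course. Cells were DPBS-washed and RIPA-lysed with protease inhibitors and benzonase; equal protein was loaded. Immunoblots for CRBN and VHL isoforms were quantified against β-tubulin and reported relative to the averaged 0.1% DMSO vehicle.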

[13] = molecular target: T1, Protein cereblon/von Hippel-Lindau disease tumor suppressor; assay: Protac activity at VHL/CRBN in human HeLa cells assessed as pVHL19 protein abundance at 1 uM after 24 hrs by Western blot analysis relative to DMSO; procedure, shortened: as §2
[14] = molecular target: T1, Protein cereblon/von Hippel-Lindau disease tumor suppressor; assay: Protac activity at VHL/CRBN in human HeLa cells assessed as pVHL30 protein abundance at 1 uM after 12 hrs by Western blot analysis relative to DMSO; procedure, shortened: as §2
[15] = molecular target: T1, Protein cereblon/von Hippel-Lindau disease tumor suppressor; assay: Protac activity at VHL/CRBN in human HeLa cells assessed as pVHL30 protein abundance at 5 nM after 4 hrs by Western blot analysis relative to DMSO
Procedure, shortened: (§3)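 HeLa cells (5 × 10⁵, DMEM + 10% FBS, 37 °C, 5% CO₂, ≤30 passages) seeded overnight, then treated 4 h with compound at single or graded concentrations (0.1% v/v DMSO final). RIPA lysates equalised by Bradford; SDS-PAGE and anti-CRBN/anti-VHL immunoblots; bands normalised to β-tubulin and expressed as % of mean DMSO vehicle. DC₅₀ from fit of band intensity versus log[concentration].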

[16] = molecular target: T1, Protein cereblon/von Hippel-Lindau disease tumor suppressor; assay: Protac activity at VHL/CRBN in human HeLa cells assessed as pVHL30 protein abundance at 50 nM after 4 hrs by Western blot analysis relative to DMSO; procedure, shortened: as §3
[17] = molecular target: T1, Protein cereblon/von Hippel-Lindau disease tumor suppressor; assay: Protac activity at VHL/CRBN in human HeLa cells assessed as pVHL30 protein abundance at 500 nM after 4 hrs by Western blot analysis relative to DMSO; procedure, shortened: as §3
[18] = molecular target: T1, Protein cereblon/von Hippel-Lindau disease tumor suppressor; assay: Protac activity at VHL/CRBN in human HeLa cells assessed as pVHL30 protein abundance at 1000 nM after 4 hrs by Western blot analysis relative to DMSO; procedure, shortened: as §3
[19] = molecular target: T1, Protein cereblon/von Hippel-Lindau disease tumor suppressor; assay: Protac activity at VHL/CRBN in human HeLa cells assessed as pVHL30 protein abundance at 10000 nM after 4 hrs by Western blot analysis relative to DMSO; procedure, shortened: as §3
[20] = molecular target: T1, Protein cereblon/von Hippel-Lindau disease tumor suppressor; assay: Protac activity at VHL/CRBN in human HeLa cells assessed as CRBN protein abundance at 500 nM after 4 hrs by Western blot analysis relative to DMSO; procedure, shortened: as §3
[21] = molecular target: T1, Protein cereblon/von Hippel-Lindau disease tumor suppressor; assay: Protac activity at VHL/CRBN in human HeLa cells assessed as CRBN protein abundance at 1000 nM after 4 hrs by Western blot analysis relative to DMSO; procedure, shortened: as §3
[22] = molecular target: T1, Protein cereblon/von Hippel-Lindau disease tumor suppressor; assay: Protac activity at VHL/CRBN in human HeLa cells assessed as CRBN protein abundance at 5000 nM after 4 hrs by Western blot analysis relative to DMSO; procedure, shortened: as §3
[23] = molecular target: T1, Protein cereblon/von Hippel-Lindau disease tumor suppressor; assay: Protac activity at VHL/CRBN in human HeLa cells assessed as CRBN protein abundance at 10 nM after 4 hrs by Western blot analysis relative to DMSO; procedure, shortened: as §3
[24] = molecular target: T1, Protein cereblon/von Hippel-Lindau disease tumor suppressor; assay: Protac activity at VHL/CRBN in human HeLa cells assessed as pVHL19 protein abundance at 1 uM after 4 hrs by Western blot analysis relative to DMSO; procedure, shortened: as §2
[25] = molecular target: T1, Protein cereblon/von Hippel-Lindau disease tumor suppressor; assay: Protac activity at VHL/CRBN in human HeLa cells assessed as pVHL30 protein abundance at 1 uM after 4 hrs by Western blot analysis relative to DMSO; procedure, shortened: as §2
[26] = molecular target: T1, Protein cereblon/von Hippel-Lindau disease tumor suppressor; assay: Protac activity at VHL/CRBN in HEK293 cells assessed as induction of CRBN degradation
[27] = molecular target: T1, Protein cereblon/von Hippel-Lindau disease tumor suppressor; assay: Protac activity at VHL/CRBN in human HeLa cells assessed as reduction in CRBN protein level at 10 nM after 4 hrs by Western blot analysis
Procedure, shortened: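 HeLa cells (ATCC; DMEM, 10% FBS, pen/strep, L-glutamine; 37 °C, 5% CO2; ≤30 passages; mycoplasma-tested) are seeded at 5 × 10⁵ per well overnight, then treated for 4 h with 0.1% v/v DMSO final. Lysis is in RIPA with protease inhibitors and benzonase, and equal protein (Bradford) is loaded. CRBN is immunoblotted, normalized to β-tubulin and expressed as % of mean DMSO vehicle.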

[28] = molecular target: T1, Protein cereblon/von Hippel-Lindau disease tumor suppressor; assay: Protac activity at VHL/CRBN in HEK293 cells assessed as induction of VHL degradation at 1 uM after 1 to 24 hrs by Western blot analysis; conditions: time hrs 1-24

T1 sequence (P40337 whole entry, looked up): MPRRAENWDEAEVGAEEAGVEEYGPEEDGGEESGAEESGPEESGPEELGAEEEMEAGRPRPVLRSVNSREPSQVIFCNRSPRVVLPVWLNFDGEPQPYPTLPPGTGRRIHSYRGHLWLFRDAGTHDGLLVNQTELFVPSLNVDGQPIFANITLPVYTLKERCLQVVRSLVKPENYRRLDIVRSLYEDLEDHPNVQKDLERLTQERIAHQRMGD
T1 sequence (Q96SW2 whole entry, looked up): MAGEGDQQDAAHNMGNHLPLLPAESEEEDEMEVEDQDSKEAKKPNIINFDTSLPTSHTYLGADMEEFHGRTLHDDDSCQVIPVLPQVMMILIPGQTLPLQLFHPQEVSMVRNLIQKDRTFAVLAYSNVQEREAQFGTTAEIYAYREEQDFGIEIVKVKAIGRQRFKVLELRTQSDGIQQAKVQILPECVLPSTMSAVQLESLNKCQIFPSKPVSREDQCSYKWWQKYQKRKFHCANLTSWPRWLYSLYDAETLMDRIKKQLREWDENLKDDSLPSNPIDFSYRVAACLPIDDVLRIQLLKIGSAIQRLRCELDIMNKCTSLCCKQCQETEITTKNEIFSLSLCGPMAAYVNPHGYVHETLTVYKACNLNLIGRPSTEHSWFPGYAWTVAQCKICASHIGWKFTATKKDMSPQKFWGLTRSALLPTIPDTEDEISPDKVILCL

Cc1ncsc1-c1ccc(CNC(=O)[C@@H]2C[C@@H](O)CN2C(=O)[C@@H](NC(=O)COCCCCCOCCOCCCCCOCC(=O)NCCNc2cccc3c2C(=O)N(C2CCC(=O)NC2=O)C3=O)C(C)(C)C)cc1 (stereo partly drawn)
Activity [1]: 109% | Activity [2]: 101% | Activity [3]: 87% | Activity [4]: 101% | Activity [5]: 6% | Activity [6]: 2% | Activity [7]: 111% | Activity [8]: 119% | Activity [9]: 124% | Activity [10]: 113% | Activity [11]: 23% | Activity [12]: 93% | Activity [13]: 100% | Activity [14]: 93% | Activity [15]: 61% | Activity [16]: 79% | Activity [17]: 83% | Activity [18]: 125% | Activity [19]: 142% | Activity [20]: 33% | Activity [21]: 25% | Activity [22]: 49% | Activity [23]: 81% | Activity [24]: 100% | Activity [25]: 103% | Activity [26]: Active | Activity [27]: inactive | Activity [28]: inactive
